ChEMBL document CHEMBL1144257, “5-Chloroindoloyl glycine amide inhibitors of glycogen phosphorylase: synthesis, in vitro, in vivo, and X-ray crystallographic characterization” (Bioorg Med Chem Lett, 2005)

What was measured:
SK-HEP1 = assay: Inhibitory concentration against human SK-Hep-1 cells (hepatoma cell line); type: functional, cell-based
Outline: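 SK-HEP-1 cells carrying pre-labeled ¹⁴C-glycogen, with phosphorylase activated by forskolin. Glycogenolysis is the ¹⁴C-glycogen (dpm) difference between basal and forskolin-treated cells. Inhibition is expressed as percent of forskolin-induced glycogenolysis in DMSO controls. IC50 from a 6-point curve (0.1–30μM), triplicate points, mean of ≥2 independent experiments where repeated.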

[1] = target: T1, Glycogen phosphorylase, liver form (Homo sapiens, UniProt P06737); assay: Inhibitory concentration against glycogen phosphorylase
T1 sequence (P06737 whole entry): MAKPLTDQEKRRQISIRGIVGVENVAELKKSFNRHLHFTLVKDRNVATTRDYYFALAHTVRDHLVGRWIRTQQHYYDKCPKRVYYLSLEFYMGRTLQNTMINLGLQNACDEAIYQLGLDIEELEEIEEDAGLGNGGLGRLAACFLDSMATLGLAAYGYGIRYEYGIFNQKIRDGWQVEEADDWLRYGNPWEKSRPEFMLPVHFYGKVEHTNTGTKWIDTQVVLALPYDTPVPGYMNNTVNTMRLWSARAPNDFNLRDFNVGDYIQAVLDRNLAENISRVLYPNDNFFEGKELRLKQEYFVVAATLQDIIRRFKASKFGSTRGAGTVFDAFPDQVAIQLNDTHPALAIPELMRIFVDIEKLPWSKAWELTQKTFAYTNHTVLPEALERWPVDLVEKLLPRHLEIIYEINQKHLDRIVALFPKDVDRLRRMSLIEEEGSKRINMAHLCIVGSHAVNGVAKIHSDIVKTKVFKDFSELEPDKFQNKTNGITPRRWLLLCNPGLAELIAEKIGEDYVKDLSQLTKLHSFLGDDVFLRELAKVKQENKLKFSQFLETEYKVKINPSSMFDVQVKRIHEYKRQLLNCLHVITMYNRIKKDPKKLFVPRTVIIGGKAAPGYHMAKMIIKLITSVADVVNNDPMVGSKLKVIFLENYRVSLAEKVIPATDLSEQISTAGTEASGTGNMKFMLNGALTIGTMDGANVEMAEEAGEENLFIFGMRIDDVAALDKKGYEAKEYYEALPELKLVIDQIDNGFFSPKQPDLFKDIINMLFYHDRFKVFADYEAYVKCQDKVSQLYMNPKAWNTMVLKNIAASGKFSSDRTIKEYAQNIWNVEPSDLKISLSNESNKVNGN

Mus musculus = assay: In-vivo minimum effective dose (MED) for reduction of plasma glucose in mouse after 3 hours; type: functional; settings: read-out: MED
Outline: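 Fed diabetic ob/ob mice, oral dosing in neat PEG400, starting at […] and then at successively lower doses. Plasma glucose measured 3h post-dose. Lowering is expressed as percent decrease versus vehicle-treated controls within the same experiment, with significance by unpaired t-test on group mean glucose. MED is the lowest dose giving reduction.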

Row | Structure (SMILES) | IC50 (SK-HEP1) [nM] | IC50 [1] [nM] | minimal effective dose (Mus musculus) [mg/kg]
1 | CC(O)(CO)CN(C(=O)CNC(=O)c1cc2cc(Cl)ccc2[nH]1)C1CCCC1 (stereo not drawn) | 2400 | 83 | > 10
2 | CCOC(=O)CN(C(=O)CNC(=O)c1cc2cc(Cl)ccc2[nH]1)C1CCCC1 | 5200 | 530 | 
3 | CC(C)OCC(O)CN(C(=O)CNC(=O)c1cc2cc(Cl)ccc2[nH]1)C1CCCC1 (stereo not drawn) |  | 930 | 
4 | CN1CCC(N(C)C(=O)CNC(=O)c2cc3cc(Cl)ccc3[nH]2)C1 (stereo not drawn) |  | 9600 | 
5 | NC(CO)CN(C(=O)CNC(=O)c1cc2cc(Cl)ccc2[nH]1)C1CCCC1 (stereo not drawn) | 8300 | 510 | 
6 | O=C(NCC(=O)N(CCO)Cc1ccco1)c1cc2cc(Cl)ccc2[nH]1 | 1500 | 260 | 
7 | O=C(NCC(=O)N(CCOCc1ccccc1)C1CCCC1)c1cc2cc(Cl)ccc2[nH]1 |  | 1600 | 
8 | CN(Cc1ccncc1)C(=O)CNC(=O)c1cc2cc(Cl)ccc2[nH]1 |  | 1600 | 
9 | CN(CCc1ccccc1)C(=O)CNC(=O)c1cc2cc(Cl)ccc2[nH]1 |  | > 10000 | 
10 | CC(CCO)N(C(=O)CNC(=O)c1cc2cc(Cl)ccc2[nH]1)C1CCCC1 (stereo not drawn) | 1400 | 210 | 
11 | COCC(N)CN(C(=O)CNC(=O)c1cc2cc(Cl)ccc2[nH]1)C1CCCC1 (stereo not drawn) |  | 1200 | 
12 | CC(O)CN(C(=O)CNC(=O)c1cc2cc(Cl)ccc2[nH]1)C1CCCC1 (stereo not drawn) | 1300 | 16 | 
13 | COCCN(C(=O)CNC(=O)c1cc2cc(Cl)ccc2[nH]1)C1CCCC1 | 1500 | 200 | > 10
14 | NCCN(C(=O)CNC(=O)c1cc2cc(Cl)ccc2[nH]1)C1CCCC1 |  | 1600 | 
15 | CN(C(=O)CNC(=O)c1cc2cc(Cl)ccc2[nH]1)C1CCN(C=O)C1 (stereo not drawn) | 19000 | 250 | 
16 | NCCCN(C(=O)CNC(=O)c1cc2cc(Cl)ccc2[nH]1)C1CCCC1 |  | 3000 | 
17 | O=C(O)CN(C(=O)CNC(=O)c1cc2cc(Cl)ccc2[nH]1)C1CCCC1 | > 10000 | 260 | 
18 | CN(C(=O)CNC(=O)c1cc2cc(Cl)ccc2[nH]1)C1CCS(=O)(=O)C1 (stereo not drawn) | 2000 | 410 | 
19 | O=C(NCC(=O)N(CCCCO)C1CCCC1)c1cc2cc(Cl)ccc2[nH]1 |  | 3900 | 
20 | CCCCN(C)C(=O)CNC(=O)c1cc2cc(Cl)ccc2[nH]1 | 1400 | 150 | 
21 | O=C(NCC(=O)N(CCN1CCOCC1)C1CCCC1)c1cc2cc(Cl)ccc2[nH]1 |  | 1500 | 
22 | O=C(NCC(=O)N(CCO)C1CCSC1)c1cc2cc(Cl)ccc2[nH]1 (stereo not drawn) | 5000 | 340 | 
23 | CN(C(=O)CNC(=O)c1cc2cc(Cl)ccc2[nH]1)C(C)(C)C |  | 670 | 
24 | O=C(NCC(=O)N(CCO)C1CCS(=O)(=O)C1)c1cc2cc(Cl)ccc2[nH]1 (stereo not drawn) |  | 1300 | 
25 | CN(CC(F)(F)F)C(=O)CNC(=O)c1cc2cc(Cl)ccc2[nH]1 |  | 1900 | 
26 | COCC(O)CN(C(=O)CNC(=O)c1cc2cc(Cl)ccc2[nH]1)C1CCCC1 (stereo not drawn) | 870 | 100 | 
27 | COCCCN(C(=O)CNC(=O)c1cc2cc(Cl)ccc2[nH]1)C1CCCC1 |  | 370 | 
28 | CC(C)CN(C)C(=O)CNC(=O)c1cc2cc(Cl)ccc2[nH]1 | 620 | 230 | 
29 | O=C(NCC(=O)N(CCO)C1CCS(=O)(=O)CC1)c1cc2cc(Cl)ccc2[nH]1 | > 30000 | 12 | 
30 | O=C(NCC(=O)N(CCO)CC1CCCO1)c1cc2cc(Cl)ccc2[nH]1 (stereo not drawn) | 5700 | 550 | 

The remaining compounds from weak to strong by IC50 [1], led by results:

Row | IC50 (SK-HEP1) [nM] | IC50 [1] [nM] | Structure (SMILES) | minimal effective dose (Mus musculus) [mg/kg]
31 |  | 9700 | CN(C)CCN(C(=O)CNC(=O)c1cc2cc(Cl)ccc2[nH]1)C1CCCC1 | 
32 |  | 8400 | CN(C(=O)CNC(=O)c1cc2cc(Cl)ccc2[nH]1)C1CCN(C=O)CC1 | 
33 |  | 5000 | CN(C)CCCN(C(=O)CNC(=O)c1cc2cc(Cl)ccc2[nH]1)C1CCCC1 | 
34 |  | 4600 | NC(=O)CN(C(=O)CNC(=O)c1cc2cc(Cl)ccc2[nH]1)C1CCCC1 | 
35 |  | 2100 | CN(C(=O)CNC(=O)c1cc2cc(Cl)ccc2[nH]1)C1CCC(O)CC1 (stereo not drawn) | 
36 |  | 1900 | CN(Cc1cccnc1)C(=O)CNC(=O)c1cc2cc(Cl)ccc2[nH]1 | 
37 |  | 1500 | CN(Cc1ccccn1)C(=O)CNC(=O)c1cc2cc(Cl)ccc2[nH]1 | 
38 |  | 1100 | O=C(NCC(=O)N(CCO)Cc1cccnc1)c1cc2cc(Cl)ccc2[nH]1 | 
39 |  | 1100 | CC(C)OCCN(C(=O)CNC(=O)c1cc2cc(Cl)ccc2[nH]1)C1CCCC1 | 
40 | > 30000 | 950 | O=C(NCC(=O)N(CCO)C1CCCCCCCCCCC1)c1cc2cc(Cl)ccc2[nH]1 | 
41 |  | 670 | CN(C(=O)CNC(=O)c1cc2cc(Cl)ccc2[nH]1)C1CC1 | 
42 |  | 670 | CC(C)OCCCN(C(=O)CNC(=O)c1cc2cc(Cl)ccc2[nH]1)C1CCCC1 | 
43 |  | 660 | O=C(NCC(=O)N(C1CCCC1)C1CCCC1)c1cc2cc(Cl)ccc2[nH]1 | 
44 | 4000 | 570 | CN(CCO)C(=O)CNC(=O)c1cc2cc(Cl)ccc2[nH]1 | 
45 | > 10000 | 550 | CN(Cc1ccccc1)C(=O)CNC(=O)c1cc2cc(Cl)ccc2[nH]1 | 
46 | 3400 | 510 | CN(C(=O)CNC(=O)c1cc2cc(Cl)ccc2[nH]1)C1CCOCC1 | 
47 | 1200 | 470 | CN(CC1CC1)C(=O)CNC(=O)c1cc2cc(Cl)ccc2[nH]1 | 
48 | 14000 | 430 | O=C(NCC(=O)N(CCO)Cc1ncc[nH]1)c1cc2cc(Cl)ccc2[nH]1 | 
49 | 13000 | 410 | CN(C)C(=O)CN(C(=O)CNC(=O)c1cc2cc(Cl)ccc2[nH]1)C1CCCC1 | 
50 | 9400 | 350 | O=C(NCC(=O)N(C(CO)CO)C1CCCC1)c1cc2cc(Cl)ccc2[nH]1 | 
51 | 9900 | 340 | CN(C(=O)CNC(=O)c1cc2cc(Cl)ccc2[nH]1)c1ccccn1 | 
52 |  | 340 | CCCN(C(=O)CNC(=O)c1cc2cc(Cl)ccc2[nH]1)C1CCCC1 | 

Row | IC50 (SK-HEP1) [nM] | IC50 [1] [nM] | Structure (SMILES) | minimal effective dose (Mus musculus) [mg/kg]
53 | 1700 | 330 | CN(C(=O)CNC(=O)c1cc2cc(Cl)ccc2[nH]1)c1cccnc1 | 
54 | > 10000 | 320 | CN(C(=O)CNC(=O)c1cc2cc(Cl)ccc2[nH]1)C1CCCCCC1 | 
55 | 2500 | 320 | O=C(NCC(=O)N(CCO)Cc1ccccc1)c1cc2cc(Cl)ccc2[nH]1 | 
56 | 6700 | 290 | CC(C)(C)N(CCO)C(=O)CNC(=O)c1cc2cc(Cl)ccc2[nH]1 | 
57 | 410 | 210 | CCN(C(=O)CNC(=O)c1cc2cc(Cl)ccc2[nH]1)C1CCCC1 | 
58 | 7100 | 210 | CN(C(=O)CNC(=O)c1cc2cc(Cl)ccc2[nH]1)c1ccccc1 | 
59 | > 30000 | 210 | O=C(NCC(=O)N(CCO)C1CCCCCCCCC1)c1cc2cc(Cl)ccc2[nH]1 | 
60 | 4600 | 200 | O=C(NCC(=O)N(CCO)C1CC1)c1cc2cc(Cl)ccc2[nH]1 | 
61 | 1000 | 170 | CN(C(=O)CNC(=O)c1cc2cc(Cl)ccc2[nH]1)C1CCC1 | 
62 | 1400 | 150 | CN(C(=O)CNC(=O)c1cc2cc(Cl)ccc2[nH]1)C1CCCCC1 | > 10
63 | 750 | 140 | N#CCCN(C(=O)CNC(=O)c1cc2cc(Cl)ccc2[nH]1)C1CCCC1 | 
64 | 270 | 120 | O=C(NCC(=O)N(CCO)c1ccccc1)c1cc2cc(Cl)ccc2[nH]1 | > 10
65 | 1000 | 120 | CCCCN(CCO)C(=O)CNC(=O)c1cc2cc(Cl)ccc2[nH]1 | > 10
66 | 900 | 96 | C=CCN(C(=O)CNC(=O)c1cc2cc(Cl)ccc2[nH]1)C1CCCC1 | 
67 | 28000 | 82 | O=C(NCC(=O)N(CCO)C1CCCCCCCC1)c1cc2cc(Cl)ccc2[nH]1 | 
68 | 9400 | 82 | CCCCN(C(=O)CNC(=O)c1cc2cc(Cl)ccc2[nH]1)C1CCCC1 | 
69 | 1800 | 55 | O=C(NCC(=O)N(CCO)C1CCOC1)c1cc2cc(Cl)ccc2[nH]1 (stereo not drawn) | 
70 | 1300 | 54 | O=C(NCC(=O)N(CC(O)CO)C1CCCC1)c1cc2cc(Cl)ccc2[nH]1 (stereo not drawn) | 10
71 | 1800 | 49 | O=C(NCC(=O)N(CCO)C1CCc2ccccc21)c1cc2cc(Cl)ccc2[nH]1 (stereo not drawn) | 
72 | 760 | 42 | O=C(NCC(=O)N(CCCO)C1CCCC1)c1cc2cc(Cl)ccc2[nH]1 | > 10
73 | 12000 | 32 | O=C(NCC(=O)N(CCO)C1CCCCCCC1)c1cc2cc(Cl)ccc2[nH]1 | 
74 | 2300 | 30 | O=C(NCC(=O)N(CCO)C1CCCCCC1)c1cc2cc(Cl)ccc2[nH]1 | 
